Measured values as given in ChEMBL document CHEMBL1806469, “Design, synthesis, and antiproliferative activity of new 1H-pyrrolo[3,2-c]pyridine derivatives against melanoma cell lines” (Eur J Med Chem, 2011).

How the values were obtained:
A-375 = experiment: Antiproliferation activity against human A375P cells after 48 hrs by MTT assay in presence of fetal bovine serum; format: functional, cell-based; settings: A-375, 48 h
Method in brief: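 A375P cells kept in DMEM with 10% FBS and 1% penicillin/streptomycin at 37 °C, 5% CO2. Plated at 5 × 10³ cells/well, left 24 h, then given 12 concentrations (3-fold serial dilution) for 48 h. Viability read by MTT reduction at 590 nm. IC50 from the dose-response curve; each compound tested in triplicate.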

NIH3T3 = experiment: Antiproliferation activity against mouse NIH/3T3 cells after 48 hrs by MTT assay in presence of bovine calf serum; format: cell-based; settings: NIH3T3, 48 h
SK-MEL-2 = experiment: Antiproliferation activity against human SK-MEL-2 cells after 48 hrs by SRB assay; format: functional, cell-based; settings: SK-MEL-2, 48 h
Method in brief: (§1)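 Run by the NCI. Cells grown in RPMI 1640 with 5% FBS and 2 mM glutamine, plated at 5000–40,000 cells/well by doubling time, and left 24 h at 37 °C, 5% CO2. Time-zero plates fixed with TCA. Drug (DMSO stock) given at five concentrations for 48 h. Cells fixed with cold TCA (final 10%), stained with 0.4% SRB, and read at 515 nm. IC50 taken as 50% reduction in net protein increase versus control.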

UACC-62 = experiment: Antiproliferation activity against human UACC62 cells after 48 hrs by SRB assay; format: functional, cell-based; settings: UACC-62, 48 h; method in brief: as §1
LOX IMVI = experiment: Antiproliferation activity against human LOXIMVI cells after 48 hrs by SRB assay; format: functional, cell-based; method in brief: as §1
SK-MEL-28 = experiment: Antiproliferation activity against human SK-MEL-28 cells after 48 hrs by SRB assay; format: functional, cell-based; settings: SK-MEL-28, 48 h; method in brief: as §1
M14 = experiment: Antiproliferation activity against human M14 cells after 48 hrs by SRB assay; format: functional, cell-based; settings: M14, 48 h; method in brief: as §1
MDA-MB-435 = experiment: Antiproliferation activity against human MDA-MB-435 cells after 48 hrs by SRB assay; format: functional, cell-based; settings: MDA-MB-435, 48 h; method in brief: as §1
SK-MEL-5 = experiment: Antiproliferation activity against human SK-MEL-5 cells after 48 hrs by SRB assay; format: functional, cell-based; settings: SK-MEL-5, 48 h; method in brief: as §1
Malme-3M = experiment: Antiproliferation activity against human MALME-3M cells after 48 hrs by SRB assay; format: functional, cell-based; method in brief: as §1
UACC-257 = experiment: Antiproliferation activity against human UACC257 cells after 48 hrs by SRB assay; format: functional, cell-based; settings: UACC-257, 48 h; method in brief: as §1

Row | Compound | IC50 (A-375) [µM] | IC50 (NIH3T3) [µM] | also measured
1 | Cc1cc(NC(=O)c2ccc(N3CCOCC3)c(C(F)(F)F)c2)ccc1-n1ccc2c(NC(=O)c3ccccc3)nccc21 | > 10 |  | 
2 | O=C(Nc1ccc(-n2ccc3c(NC(=O)c4ccccc4)nccc32)cc1)Nc1cccc(Cl)c1Cl | > 10 |  | 
3 | O=C(Nc1ccc(-n2ccc3c(NC(=O)c4ccccc4)nccc32)cc1)Nc1ccc(Cl)c(Cl)c1 | 0.2 | 11.5 | 
4 | O=C(Nc1ccc(-n2ccc3c(NC(=O)c4ccccc4)nccc32)cc1)Nc1cccc(C(F)(F)F)c1 | 7 |  | 
5 | O=C(Nc1ccc(-n2ccc3c(NC(=O)c4ccccc4)nccc32)cc1)Nc1ccc(Cl)c(C(F)(F)F)c1 | 2.4 |  | 
6 | O=C(Nc1ccc(-n2ccc3c(NC(=O)c4ccccc4)nccc32)cc1)Nc1cc(C(F)(F)F)cc(C(F)(F)F)c1 | 1.8 |  | 
7 | Cc1cc(NC(=O)Nc2cccc(Cl)c2Cl)ccc1-n1ccc2c(NC(=O)c3ccccc3)nccc21 | > 10 |  | 
8 | CCN1CCN(Cc2ccc(NC(=O)Nc3ccc(-n4ccc5c(NC(=O)c6ccccc6)nccc54)cc3)cc2C(F)(F)F)CC1 | 0.095 | 0.98 | IC50 (SK-MEL-2): 3.62 µM; IC50 (UACC-62): 1.27 µM; IC50 (LOX IMVI): 0.481 µM; IC50 (SK-MEL-28): 1.29 µM; IC50 (M14): 1.22 µM; IC50 (MDA-MB-435): 0.894 µM; IC50 (SK-MEL-5): 0.764 µM; IC50 (Malme-3M): 1.54 µM; IC50 (UACC-257): 1.59 µM
9 | Nc1nccc2c1ccn2-c1ccc(NC(=O)Nc2cccc(C(F)(F)F)c2)cc1 | 5.4 |  | 
10 | Nc1nccc2c1ccn2-c1ccc(NC(=O)Nc2ccc(Cl)c(C(F)(F)F)c2)cc1 | 8 |  | 
11 | O=C(Nc1ccc(-n2ccc3c(NC(=O)c4ccccc4)nccc32)cc1)c1cccc(C(F)(F)F)c1 | 0.1 | 0.05 | 
12 | O=C(Nc1ccc(-n2ccc3c(NC(=O)c4ccccc4)nccc32)cc1)c1ccc(Cl)c(C(F)(F)F)c1 | 0.0164 | 5.65 | 
13 | Cc1cn(-c2cc(C(=O)Nc3ccc(-n4ccc5c(NC(=O)c6ccccc6)nccc54)cc3)cc(C(F)(F)F)c2)cn1 | 0.8 | 5.57 | 
14 | O=C(Nc1ccc(-n2ccc3c(NC(=O)c4ccccc4)nccc32)cc1)c1ccc(N2CCOCC2)c(C(F)(F)F)c1 | 0.007 | 1.74 | IC50 (SK-MEL-2): 0.637 µM; IC50 (UACC-62): 0.485 µM; IC50 (LOX IMVI): 0.0456 µM; IC50 (SK-MEL-28): 0.292 µM; IC50 (M14): 0.763 µM; IC50 (MDA-MB-435): 0.119 µM; IC50 (SK-MEL-5): 0.138 µM; IC50 (Malme-3M): 11.5 µM; IC50 (UACC-257): 1.98 µM
15 | O=C(Nc1ccc(-n2ccc3c(NC(=O)c4ccccc4)nccc32)cc1)c1cc(N2CCOCC2)cc(C(F)(F)F)c1 | 0.3 | 0.27 | 
16 | Cc1cc(NC(=O)c2cccc(C(F)(F)F)c2)ccc1-n1ccc2c(NC(=O)c3ccccc3)nccc21 | > 10 |  | 
17 | Cc1cc(NC(=O)c2ccc(Cl)c(C(F)(F)F)c2)ccc1-n1ccc2c(NC(=O)c3ccccc3)nccc21 | 2.7 |  | 
18 | O=C(Nc1nccc2c1ccn2-c1ccc(NC(=O)c2ccc(-c3cc(C(F)(F)F)ccc3Cl)o2)cc1)c1ccccc1 | 1 | 15.9 | 
19 | Nc1nccc2c1ccn2-c1ccc(NC(=O)c2ccc(Cl)c(C(F)(F)F)c2)cc1 | 3.8 |  | 
20 | Nc1nccc2c1ccn2-c1ccc(NC(=O)c2ccc(N3CCOCC3)c(C(F)(F)F)c2)cc1 | 6.2 |  | 
21 | CNC(=O)c1cc(Oc2ccc(NC(=O)Nc3ccc(Cl)c(C(F)(F)F)c3)cc2)ccn1 [SORAFENIB] | 5.6 | 24.8 | 
